The values that follow come from article PMC4633020 (Journal of medicinal chemistry, 2015).

One data set deals with E. faecium NCTC 7171. Description: MIC, broth microdilution. Format: cell-based, Enterococcus faecium. As to conditions: for antibacterial activity against E. faecium (in words): SAR discussion, E. faecium NCTC 7171; for MIC: Enterococcus faecium, NCTC7171, E. faecium NCTC 7171.
The nature of data set [1]: In vitro metabolic stability in human liver S9. Format: in vitro ADME. Particulars: calculated from in vitro half-life in human liver S9.
The nature of data set [2]: Plasma-protein binding, equilibrium dialysis. Particulars: human plasma. Format: in vitro ADME.
The target in a further data set is PBP2a of S. aureus (Staphylococcus aureus, UniProt P07944). Briefly: BOCILLIN FL binding assay for PBP2a. Particulars: at concentrations of up to 100 μg/mL.
Chain of PBP2a of S. aureus (P07944 whole entry): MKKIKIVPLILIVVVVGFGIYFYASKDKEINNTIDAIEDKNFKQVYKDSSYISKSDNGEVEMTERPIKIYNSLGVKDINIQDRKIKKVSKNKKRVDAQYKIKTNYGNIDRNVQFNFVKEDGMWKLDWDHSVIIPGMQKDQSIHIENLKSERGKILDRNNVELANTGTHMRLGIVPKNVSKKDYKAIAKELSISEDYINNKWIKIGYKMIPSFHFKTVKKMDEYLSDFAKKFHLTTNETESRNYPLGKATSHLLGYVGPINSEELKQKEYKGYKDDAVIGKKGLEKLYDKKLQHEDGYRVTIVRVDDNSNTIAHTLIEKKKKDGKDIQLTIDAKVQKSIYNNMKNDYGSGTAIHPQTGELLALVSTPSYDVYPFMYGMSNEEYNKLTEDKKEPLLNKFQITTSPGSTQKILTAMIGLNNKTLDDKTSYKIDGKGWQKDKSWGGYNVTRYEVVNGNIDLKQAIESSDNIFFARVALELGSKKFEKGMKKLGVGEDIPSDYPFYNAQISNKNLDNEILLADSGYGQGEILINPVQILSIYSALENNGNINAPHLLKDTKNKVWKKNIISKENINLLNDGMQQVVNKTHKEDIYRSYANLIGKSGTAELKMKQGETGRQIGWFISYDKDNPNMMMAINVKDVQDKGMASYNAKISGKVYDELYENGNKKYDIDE
A further data set relates to PBP5fm of E. faecium. Description: BOCILLIN FL binding assay for PBP5fm. As to conditions: at up to 100 μg/mL. In outline:
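Recombinant PBP5 (aa 34-678, E. faecium D63r) carried an N-terminal His-tag, was expressed in E. coli BL21(DE3), and was purified by anion exchange then metal chelate column. Enzyme (40 μM final) was preincubated with test compound in 25 mM Hepes, 1 M NaCl, pH 7.0 at 37 °C. BOCILLIN FL (30 μM final) was then added, with incubations of 20 min. Labelling was read by 12% SDS-PAGE fluorescence scan and band quantitation against a no-inhibitor control.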

Data set [3] has as its system PBPs in the E. faecium membrane fractions. Description: PBP inhibition in E. faecium membrane fractions. Format: binding. As to conditions: data less clear due to low PBP copy numbers.
A further data set can be described thus: Hemolysis assay. Particulars: red blood cells.
The conditions of data set [4]: marketed antibiotics; cited from earlier work.

Entries after “also recorded” stand apart in the source; their conditions may differ. A value given as a limit tells only on which side of the number the result lay.

With `CC1=C(C(N)=O)C(c2ccccc2)n2nc(SCc3ccccc3)nc2N1` (stereo not shown) [Compound 2], the “antibacterial activity against E. faecium (in words)” value (shortened to “antibacterial activity”) with E. faecium NCTC 7171 is recorded as “loss of antibacterial activity”. In turn, `CCc1ccc(C2C(C(N)=O)=C(C)Nc3nc(SCc4ccccc4)nn32)cc1` (stereo not shown) [Compound 4] showed an MIC in the data set with E. faecium NCTC 7171 of at most 8 µg/mL. `CC1=C(C(N)=O)C(c2ccc(O)cc2)n2nc(SCc3ccccc3)nc2N1` (stereo not shown) [Compound 6]: the “antibacterial activity” value with E. faecium NCTC 7171 is listed as “loss of antimicrobial activity”. As for `COc1ccc(C2C(C(N)=O)=C(C)Nc3nc(SCc4ccccc4)nn32)cc1` (stereo not shown) [Compound 7], the “antibacterial activity” value in the data set with E. faecium NCTC 7171 is given as “devoid of activity”.

In the case of `COc1ccc(C2C(C(N)=O)=C(C)Nc3nc(SCc4ccccc4)nn32)cc1O` (stereo not shown) [Compound 8], the “antibacterial activity” value in the data set on E. faecium NCTC 7171 is “loss of antimicrobial activity”.

For the compound `COc1ccc(C2C(C(N)=O)=C(C)Nc3nc(SCc4ccccc4)nn32)cc1OC` (stereo not shown) [Compound 9], the “antibacterial activity” value with E. faecium NCTC 7171 is on record as “loss of antimicrobial activity”. `CC1=C(C(N)=O)C(c2ccc(OC(C)C)cc2)n2nc(SCc3ccccc3)nc2N1` (stereo not shown) [Compound 10, 2-(Benzylthio)-7-(4-isopropoxyphenyl)-5-methyl-4,7-dihydro-[1,2,4]triazolo[1,5-a]pyrimidine-6-carboxamide] showed an MIC with E. faecium NCTC 7171 of at most 8 µg/mL. Besides, the Apparent intrinsic clearance in data set [1] is 10.9 mLmin^−1kg^−1. Besides, the “Plasma-protein binding (in words)” value in data set [2] was “high”. Take `CC1=C(C(N)=O)C(c2ccc(OC(F)(F)F)cc2)n2nc(SCc3ccccc3)nc2N1` (stereo not shown) [Compound 11]: in the data set with E. faecium NCTC 7171, the MIC is at most 8 µg/mL and the “antibacterial activity” value is reported as “retained activity”.

Regarding `CSc1ccc(C2C(C(N)=O)=C(C)Nc3nc(SCc4ccccc4)nn32)cc1` (stereo not shown) [Compound 12], the “antibacterial activity” value with E. faecium NCTC 7171 was “devoid of activity”. Take `CCSc1ccc(C2C(C(N)=O)=C(C)Nc3nc(SCc4ccccc4)nn32)cc1` (stereo not shown) [Compound 13, 2-(Benzylthio)-7-(4-ethylthiophenyl]-5-methyl-4,7-dihydro[1,2,4]-triazolo[1,5-a]pyrimidine-6-carboxamide]: in the data set with E. faecium NCTC 7171 (compared to the 4-OCH3 (7) and 4-SMe (12) derivatives), the “improvement of the anti-E. faecium activity” value is recorded as 32 fold. Further, the Apparent intrinsic clearance in data set [1] is recorded as under 10.4 mLmin^−1kg^−1. Further, the “Plasma-protein binding (in words)” value in data set [2] was “high”.

In the data set with E. faecium NCTC 7171, `CCN(CC)c1ccc(C2C(C(N)=O)=C(C)Nc3nc(SCc4ccccc4)nn32)cc1` (stereo not shown) [Compound 17] displayed an MIC of at most 8 µg/mL. For the compound `CCN(CC)CCOc1ccc(C2C(C(N)=O)=C(C)Nc3nc(SCc4ccccc4)nn32)cc1` (stereo not shown) [Compound 20], in the data set with E. faecium NCTC 7171, the “antibacterial activity” value is recorded as “no activity”. `CC1=C(C(N)=O)C(c2ccc(C(F)(F)F)cc2)n2nc(SCc3ccccc3)nc2N1` (stereo not shown) [Compound 21]: in the data set with E. faecium NCTC 7171, the MIC was at most 8 µg/mL and the “antibacterial activity” value is given as “retained activity”. Turning to `CC1=C(C(N)=O)C(c2ccc(F)cc2)n2nc(SCc3ccccc3)nc2N1` (stereo not shown) [Compound 22], the “antibacterial activity” value in the data set with E. faecium NCTC 7171 is “did not show any activity”. With `CC1=C(C(N)=O)C(c2ccc(Cl)cc2)n2nc(SCc3ccccc3)nc2N1` (stereo not shown) [Compound 23], the “antibacterial activity” value in the data set with E. faecium NCTC 7171 is “did not show any activity”.

`CC1=C(C(N)=O)C(c2ccc(C#N)cc2)n2nc(SCc3ccccc3)nc2N1` (stereo not shown) [Compound 24]: the “antibacterial activity” value in the data set on E. faecium NCTC 7171 is “retained activity”. As for `CC1=C(C(N)=O)C(c2ccccc2C(F)(F)F)n2nc(SCc3ccccc3)nc2N1` (stereo not shown) [Compound 27], in the data set with E. faecium NCTC 7171, the “antibacterial activity” value was “inactive”. Regarding `CC1=C(C(N)=O)C(C2CCCCC2)n2nc(SCc3ccccc3)nc2N1` (stereo not shown) [Compound 42], the “antibacterial activity” value in the data set with E. faecium NCTC 7171 is recorded as “devoid of activity”. As to `CCOC(=O)C1=C(C)Nc2nc(SCc3ccccc3)nn2C1c1ccc(N(C)C)cc1` (stereo not shown) [Compound 43], the “antibacterial activity” value with E. faecium NCTC 7171 is on record as “lost antimicrobial activity”. `CNC(=O)C1=C(C)Nc2nc(SCc3ccccc3)nn2C1c1ccc(N(C)C)cc1` (stereo not shown) [Compound 45]: the “antibacterial activity” value in the data set on E. faecium NCTC 7171 is “slight reduction of activity”.

`CN(C)c1ccc(C2C3=C(CCCC3=O)Nc3nc(SCc4ccccc4)nn32)cc1` (stereo not shown) [Compound 46]: the “antibacterial activity” value in the data set with E. faecium NCTC 7171 is reported as “abolished activity”. On to `CC1=C(C(=O)Nc2ccccc2)C(c2ccc(N(C)C)cc2)n2nc(SCc3ccccc3)nc2N1` (stereo not shown) [Compound 51], for which, in the data set with E. faecium NCTC 7171, the “antibacterial activity” value was “slight reduction of activity”. Take `CC1=C(C(N)=O)C(c2ccc(N(C)C)cc2)n2nc(SCCNC(=O)OCc3ccccc3)nc2N1` (stereo not shown) [Compound 72]: the “antibacterial activity” value in the data set on E. faecium NCTC 7171 is listed as “not tolerated”. Consider `CC1=C(C(N)=O)C(c2ccc(C(C)C)cc2)n2nc(SCCNC(=O)OCc3ccccc3)nc2N1` (stereo not shown) [Compound 73], for which the “antibacterial activity” value in the data set on E. faecium NCTC 7171 is reported as “not tolerated”. Regarding `CC1=C(C(N)=O)C(c2ccc(C(=O)O)cc2)n2nc(SCCNC(=O)OCc3ccccc3)nc2N1` (stereo not shown) [Compound 74], in the data set on E. faecium NCTC 7171, the “antibacterial activity” value was “not tolerated”. For the compound `CC1=C(C(N)=O)C(c2ccc(N(C)C)cc2)n2nc(SCc3ccncc3)nc2N1` (stereo not shown) [Compound 75], the “antibacterial activity” value in the data set on E. faecium NCTC 7171 was “loss of activity”. The same measure, in the same setting: with `CC1=C(C(N)=O)C(c2ccc(N(C)C)cc2)n2nc(Sc3ccccn3)nc2N1` (stereo not shown) [Compound 76] the entry was “loss of activity”; with `CC1=C(C(N)=O)C(c2ccc(N(C)C)cc2)n2nc(SCc3ccc(C(F)(F)F)cc3)nc2N1` (stereo not shown) [Compound 80], “no activity”; with `CC1=C(C(N)=O)C(c2ccc(N(C)C)cc2)n2nc(SCc3ccc(OC(F)(F)F)cc3)nc2N1` (stereo not shown) [Compound 81], “no activity”. Turning to `CC1=C(C(N)=O)C(c2ccc(N(C)C)cc2)n2nc(SCc3ccc(SC(F)(F)F)cc3)nc2N1` (stereo not shown) [Compound 82], the “antibacterial activity” value in the data set on E. faecium NCTC 7171 is “as active as compound 1”. With `CC1=C(C(N)=O)C(c2ccc(N(C)C)cc2)n2nc(SCc3ccc([N+](=O)[O-])cc3)nc2N1` (stereo not shown) [Compound 83, 2-(4-Nitrobenzylthio)-7-(4-dimethylaminophenyl)-5-methyl-4,7-dihydro[1,2,4]triazolo[1,5-a]pyrimidine-6-carboxamide], in the data set with E. faecium NCTC 7171, the “antibacterial activity” value is on record as “as good as compound 16”. In addition, the Apparent intrinsic clearance in data set [1] was under 10.4 mLmin^−1kg^−1. Also, in data set [2], the “Plasma-protein binding (in words)” value was “high”. As for `CC1=C(C(N)=O)C(c2ccc(N(C)C)cc2)n2nc(SCc3ccc(C#N)cc3)nc2N1` (stereo not shown) [Compound 84, 2-(4-Cyanobenzylthio)-7-(4-dimethylaminophenyl)-5-methyl-4,7-dihydro-[1,2,4]triazolo[1,5-a]pyrimidine-6-carboxamide], the “antibacterial activity” value in the data set with E. faecium NCTC 7171 is reported as “as active as compound 1”. Moreover, the Apparent intrinsic clearance in data set [1] was under 10.4 mLmin^−1kg^−1. Besides, the “inhibition of recombinant PBP2a” value at PBP2a of S. aureus was “lacked the ability to inhibit; also recorded: did not inhibit”. Moreover, in the data set on PBP5fm of E. faecium, the “inhibition of PBP5fm” value is listed as “lacked the ability to inhibit; also recorded: did not inhibit”. The “inhibition of PBPs in E. faecium membranes” value in data set [3] is recorded as “did not inhibit”. Further, the hemolysis at 64 μg/mL in the data set “Hemolysis assay” lay within 1 to 2%. As for `CCCCCCCCCC(=O)N[C@@H](Cc1c[nH]c2ccccc12)C(=O)N[C@H](CC(N)=O)C(=O)N[C@@H](CC(=O)O)C(=O)N[C@@H]1C(=O)NCC(=O)N[C@@H](CCCN)C(=O)N[C@@H](CC(=O)O)C(=O)N[C@H](C)C(=O)N[C@@H](CC(=O)O)C(=O)NCC(=O)N[C@H](CO)C(=O)N[C@@H]([C@H](C)CC(=O)O)C(=O)N[C@@H](CC(=O)c2ccccc2N)C(=O)O[C@@H]1C` [daptomycin], the plasma protein binding in data set [4] is over 91%. With `Cc1onc(-c2ccccc2)c1C(=O)N[C@@H]1C(=O)N2[C@@H]1SC(C)(C)[C@@H]2C(=O)O` [oxacillin], the plasma protein binding in data set [4] is reported as over 91%. As for `CO[C@H]1/C=C/O[C@@]2(C)Oc3c(C)c(O)c4c(O)c(c(/C=N/N5CCN(C)CC5)c(O)c4c3C2=O)NC(=O)/C(C)=C\C=C\[C@H](C)[C@H](O)[C@@H](C)[C@@H](O)[C@@H](C)[C@H](OC(C)=O)[C@@H]1C` [rifampicin], the plasma protein binding in data set [4] is on record as over 91%. teicoplanin: in data set [4], the plasma protein binding is over 91%.

Broadly, the MIC is the smallest concentration in the dilution series that meets the test's criterion for growth inhibition. High values mean a less susceptible organism, low ones a more susceptible organism.
